Assay results taken from ChEMBL document CHEMBL4251624, “Synthesis of podophyllotoxin linked β-carboline congeners as potential anticancer agents and DNA topoisomerase II inhibitors” (Eur J Med Chem, 2018).
The source made the active and inactive calls. The rule behind the calls is not given here.

Tests used:
[1] = test system: MDA-MB-231; experiment: Cytotoxicity against human MDA-MB-231 cells after 48 hrs by MTT assay; format: functional, cell-based; details: MDA-MB-231, 48 h
In short: (§1)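 MTT assay. Cells seeded at 1×10^4 per well in DMEM or MEM with 10% FBS and grown 24 h at 37 °C under CO2. Compounds added for 48 h, then MTT (5 mg/mL stock) for 4 h. Formazan dissolved in DMSO and read at 570 nm. IC50 is the average of three independent experiments.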

[2] = organism: Homo sapiens; experiment: Poisoning activity at topoisomerase-2 (unknown origin) assessed as reduction in ATP-dependent decatenation of kinetoplast DNA by measuring linear DNA formation at 10 uM after 30 mins by ethidium bromide staining based UV trans-illumination assay
In short: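 Topo II (5 units, set to decatenate about 100% of kDNA) with 200–300 ng kDNA in 20 μl containing 120 mM KCl, 50 mM Tris-HCl pH 8, 10 mM MgCl2, 0.5 mM DTT, 0.5 mM ATP and BSA. Incubated 30 min at 37 °C, then stopped with SDS plus proteinase K for 10 min at 37 °C. Products run on 1% agarose at 100 V for about 40 min, EtBr-stained and viewed under UV. Etoposide 10 μM served as positive control.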

[3] = test system: HT-29; experiment: Cytotoxicity against human HT-29 cells after 48 hrs by MTT assay; format: functional, cell-based; details: HT-29, 48 h; in short: as §1
[4] = test system: HeLa; experiment: Cytotoxicity against human HeLa cells after 48 hrs by MTT assay; format: functional, cell-based; in short: as §1
[5] = test system: DU-145; experiment: Induction of DNA damage in human DU145 cells after 24 hrs using propidium iodide stain by electrophoresis based fluorescence microscopic method; format: functional, cell-based
In short: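 DU-145 cells seeded in 60 mm dishes, treated at 10 μM for 24 h alongside an untreated control. Slides were washed three times in 0.4 M Tris-HCl pH 7.5, electrophoresed 20 min at 40 V in 0.5% TBE pH 8, PI-stained 30 min, and imaged at 20x.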

[6] = test system: A549; experiment: Cytotoxicity against human A549 cells after 48 hrs by MTT assay; format: functional, cell-based; details: A549, 48 h; in short: as §1

`COc1cc([C@@H]2c3cc4c(cc3[C@@H](O[C@@H]3O[C@@H]5CO[C@@H](C)O[C@H]5[C@H](O)[C@H]3O)[C@H]3COC(=O)[C@H]23)OCO4)cc(OC)c1O` [ETOPOSIDE] was tested, and the IC50 [1] was 1.91 µM, the Activity [2] was “Active” and the IC50 [3] was 1.64 µM. The IC50 [4] was 1.93 µM, the Activity [5] was “Active” and the IC50 [6] was 2.27 µM.
